Reference: ChEMBL document CHEMBL1143838, “Candida albicans and Candida dubliniensis respond differently to echinocandin antifungal agents in vitro” (2007)
≈ marks a conversion by molar mass, not a printed value. *1 amine or outer side, *2 acyl side, *3 side chain or, on linkers, in order; H or OH if unused. Where a SMILES comes first, the peptide text is derived from it. Bridges are numbered along the chain shown (N, C = ends). [ ]: non-standard residue; d: D form. The star is where a group is joined. hTyr(3S-OH,4S-OH,3'-OSO3H) = N[C@H](C(=O)O)[C@H](O)[C@@H](O)c1ccc(O)c(OS(=O)(=O)O)c1; Orn(4R-OH,5R-OH) = O=C([C@H](C[C@@H](O)[C@@H](O)N[*:3])N[*:1])[*:2]; Pro(3S-OH,4S-Me) = C[C@H]1CN[C@H](C(=O)O)[C@H]1O; X1 = CCCCCOc1ccc(-c2cc(-c3ccc(C(=O)*)cc3)no2)cc1; Gln(3R-OH) = NC(=O)C[C@@H](O)[C@H](N)C(=O)O; Hyp = O=C(O)[C@@H]1C[C@@H](O)CN1

Legend:
Type in all cases: functional
Candida dubliniensis [1] = test: Antifungal activity against Candida dubliniensis J931021 after 24 hrs by CLSI M27-A test
Method in brief: (§1)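 Broth microdilution with echinocandins as aqueous doubling dilutions. Yeasts were grown overnight at 30°C in NGY and seeded at 10^3 yeasts/ml initial concentration in MOPS-buffered RPMI 1640, then incubated at 35°C for 24 h. The MIC was read visually as the lowest concentration giving a marked decrease in visible growth; paradoxical or trailing growth was noted.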

Candida dubliniensis [2] = test: Antifungal activity against Candida dubliniensis 75/043 after 24 hrs by EUCAST test
Method in brief: (§2)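 EUCAST broth microdilution with aqueous doubling dilutions of drug. Inoculum grown overnight at 30°C in NGY, then added to MOPS-buffered RPMI 1640 with 2% glucose at an initial 10^5 yeasts/ml. Incubated 35°C for 24 h. MICs taken from triplicate spectrophotometric dose-response data as 50% and 80% growth-reduction endpoints.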

Candida albicans [3] = test: Antifungal activity against Candida albicans T25 after 24 hrs by CLSI M27-A test
Method in brief: (§3)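 CLSI M27-A broth microdilution with aqueous doubling dilutions of drug. Inoculum grown overnight at 30°C in NGY medium, then added to MOPS-buffered RPMI 1640 at an initial 10^3 yeasts/ml. Incubated 35°C for 24 h. MIC read visually as the lowest concentration giving a marked decrease in visible growth; paradoxical or trailing growth noted.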

Candida dubliniensis [4] = test: Antifungal activity against Candida dubliniensis Leic952 after 24 hrs by CLSI M27-A test; method in brief: as §1
Candida albicans [5] = test: Antifungal activity against Candida albicans HK04M102095 after 24 hrs by EUCAST test; method in brief: as §2
Candida dubliniensis [6] = test: Antifungal activity against Candida dubliniensis J930936 after 24 hrs by EUCAST test
Method in brief: (§4)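 Yeasts were grown overnight at 30°C in NGY, then inoculated at 10^5 yeasts/ml initial concentration into MOPS-buffered RPMI 1640 with 2% glucose containing aqueous doubling dilutions of drug. Plates were held at 35°C for 24 h. MICs came from triplicate spectrophotometric dose-response data at 50% and 80% growth-reduction endpoints. Trailing meant a >100-fold gap between these endpoints; paradoxical meant regrowth ≥5% above the curve minimum.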

Candida albicans [7] = test: Antifungal activity against Candida albicans CAI4RI after 24 hrs by CLSI M27-A test; method in brief: as §3
Candida albicans [8] = test: Antifungal activity against Candida albicans JIMS146204 after 24 hrs by EUCAST test; method in brief: as §2
Candida dubliniensis [9] = test: Antifungal activity against Candida dubliniensis 90/033 after 24 hrs by EUCAST test; method in brief: as §2
Candida dubliniensis [10] = test: Antifungal activity against Candida dubliniensis ANSA 23a after 24 hrs by EUCAST test; method in brief: as §4
Candida dubliniensis [11] = test: Antifungal activity against Candida dubliniensis B71507 after 24 hrs by CLSI M27-A test; method in brief: as §1
Candida albicans [12] = test: Antifungal activity against Candida albicans NR2 after 24 hrs by CLSI M27-A test; method in brief: as §3
Candida albicans [13] = test: Antifungal activity against Candida albicans NR3 after 24 hrs by EUCAST test; method in brief: as §2
Candida dubliniensis [14] = test: Antifungal activity against Candida dubliniensis SCS17154969-1 after 24 hrs by CLSI M27-A test; method in brief: as §1
Candida dubliniensis [15] = test: Antifungal activity against Candida dubliniensis FS after 24 hrs by CLSI M27-A test; method in brief: as §1
Candida albicans [16] = test: Antifungal activity against Candida albicans NR3 after 24 hrs by CLSI M27-A test; method in brief: as §3
Candida albicans [17] = test: Antifungal activity against Candida albicans JIMS146204 after 24 hrs by CLSI M27-A test; method in brief: as §3
Pichia kudriavzevii = test: Antifungal activity against Candida krusei ATCC 6258 after 24 hrs by EUCAST test; details: ATCC 6258, 24 h; method in brief: as §4
Candida albicans [18] = test: Antifungal activity against Candida albicans Y109 after 24 hrs by EUCAST test; method in brief: as §2
Candida albicans [19] = test: Antifungal activity against Candida albicans T32 after 24 hrs by CLSI M27-A test; method in brief: as §3
Candida albicans [20] = test: Antifungal activity against Candida albicans HK04M102095 after 24 hrs by CLSI M27-A test; method in brief: as §3
Candida albicans [21] = test: Antifungal activity against Candida albicans NCPF6525 after 24 hrs by CLSI M27-A test; method in brief: as §3
Candida albicans [22] = test: Antifungal activity against Candida albicans SCS67023C after 24 hrs by CLSI M27-A test; method in brief: as §3
Candida dubliniensis [23] = test: Antifungal activity against Candida dubliniensis ST after 24 hrs by CLSI M27-A test; method in brief: as §1
Candida dubliniensis [24] = test: Antifungal activity against Candida dubliniensis SCSBB417709 after 24 hrs by EUCAST test; method in brief: as §4
Candida dubliniensis [25] = test: Antifungal activity against Candida dubliniensis KR after 24 hrs by CLSI M27-A test; method in brief: as §1
Candida dubliniensis [26] = test: Antifungal activity against Candida dubliniensis Leic952 after 24 hrs by EUCAST test; method in brief: as §4
Candida albicans [27] = test: Antifungal activity against Candida albicans SCS68858 after 24 hrs by CLSI M27-A test; method in brief: as §3
Candida dubliniensis [28] = test: Antifungal activity against Candida dubliniensis AMCC after 24 hrs by EUCAST test; method in brief: as §2
Candida dubliniensis [29] = test: Antifungal activity against Candida dubliniensis SCS17154969-2 after 24 hrs by EUCAST test; method in brief: as §4
Candida parapsilosis [30] = test: Antifungal activity against Candida parapsilosis ATCC 22019 after 24 hrs by CLSI M27-A test; details: Lodderomyces parapsilosis, ATCC 22019, 24 h; method in brief: as §1
Candida dubliniensis [31] = test: Antifungal activity against Candida dubliniensis IK after 24 hrs by CLSI M27-A test; method in brief: as §1
Candida albicans [32] = test: Antifungal activity against Candida albicans T28 after 24 hrs by CLSI M27-A test; method in brief: as §3
Candida dubliniensis [33] = test: Antifungal activity against Candida dubliniensis B71507 after 24 hrs by EUCAST test; method in brief: as §4
Candida albicans [34] = test: Antifungal activity against Candida albicans JIMS132203 after 24 hrs by EUCAST test; method in brief: as §2
Candida dubliniensis [35] = test: Antifungal activity against Candida dubliniensis SCS65875C after 24 hrs by EUCAST test; method in brief: as §4
Candida parapsilosis [36] = test: Antifungal activity against Candida parapsilosis ATCC 22019 after 24 hrs by EUCAST test; details: Lodderomyces parapsilosis, ATCC 22019, 24 h; method in brief: as §4
Candida albicans [37] = test: Antifungal activity against Candida albicans SCS140136P after 24 hrs by CLSI M27-A test; method in brief: as §3
Candida albicans [38] = test: Antifungal activity against Candida albicans NR4 after 24 hrs by EUCAST test; method in brief: as §2
Candida dubliniensis [39] = test: Antifungal activity against Candida dubliniensis ST after 24 hrs by EUCAST test; method in brief: as §4
Candida albicans [40] = test: Antifungal activity against Candida albicans SCS68858 after 24 hrs by EUCAST test; method in brief: as §2
Candida dubliniensis [41] = test: Antifungal activity against Candida dubliniensis KR after 24 hrs by EUCAST test; method in brief: as §4
Candida albicans [42] = test: Antifungal activity against Candida albicans AM2003/0083 after 24 hrs by CLSI M27-A test; method in brief: as §3
Candida dubliniensis [43] = test: Antifungal activity against Candida dubliniensis SCS17154969-1 after 24 hrs by EUCAST test; method in brief: as §4
Candida albicans [44] = test: Antifungal activity against Candida albicans JIMS132203 after 24 hrs by CLSI M27-A test; method in brief: as §3

SMILES: CCCCCOc1ccc(-c2cc(-c3ccc(C(=O)N[C@H]4C[C@@H](O)[C@@H](O)NC(=O)[C@@H]5[C@@H](O)[C@@H](C)CN5C(=O)[C@H]([C@H](O)CC(N)=O)NC(=O)[C@H]([C@H](O)[C@@H](O)c5ccc(O)c(OS(=O)(=O)O)c5)NC(=O)[C@@H]5C[C@@H](O)CN5C(=O)[C@H]([C@@H](C)O)NC4=O)cc3)no2)cc1 [MICAFUNGIN] (X1-[Orn(4R-OH,5R-OH)]T[Hyp][hTyr(3S-OH,4S-OH,3'-OSO3H)][Gln(3R-OH)][Pro(3S-OH,4S-Me)]; lactam 1-C)
- MIC50 (Candida dubliniensis [1]): ≤ 0.032 µg/mL
- MIC50 (Candida dubliniensis [2]): ≤ 0.032 µg/mL
- MIC50 (Candida albicans [3]): 1 µg/mL (≈ 0.787 µM)
- MIC50 (Candida dubliniensis [4]): ≤ 0.032 µg/mL
- MIC50 (Candida albicans [5]): ≤ 0.032 µg/mL
- MIC50 (Candida dubliniensis [6]): ≤ 0.032 µg/mL
- MIC50 (Candida albicans [7]): 0.25 µg/mL (≈ 0.197 µM)
- MIC50 (Candida albicans [8]): ≤ 0.032 µg/mL
- MIC50 (Candida dubliniensis [9]): 0.063 µg/mL (≈ 0.0496 µM)
- MIC50 (Candida dubliniensis [10]): ≤ 0.032 µg/mL
- MIC50 (Candida dubliniensis [11]): ≤ 0.032 µg/mL
- MIC50 (Candida albicans [12]): 0.25 µg/mL (≈ 0.197 µM)
- MIC50 (Candida albicans [13]): 2 µg/mL (≈ 1.57 µM)
- MIC50 (Candida dubliniensis [14]): ≤ 0.032 µg/mL
- MIC50 (Candida dubliniensis [15]): ≤ 0.032 µg/mL
- MIC50 (Candida albicans [16]): 1 µg/mL (≈ 0.787 µM)
- MIC50 (Candida albicans [17]): ≤ 0.032 µg/mL
- MIC50 (Pichia kudriavzevii): 0.13 µg/mL (≈ 0.102 µM)
- MIC50 (Candida albicans [18]): 0.25 µg/mL (≈ 0.197 µM)
- MIC50 (Candida albicans [19]): ≤ 0.032 µg/mL
- MIC50 (Candida albicans [20]): ≤ 0.032 µg/mL
- MIC50 (Candida albicans [21]): ≤ 0.032 µg/mL
- MIC50 (Candida albicans [22]): ≤ 0.032 µg/mL
- MIC50 (Candida dubliniensis [23]): ≤ 0.032 µg/mL
- MIC50 (Candida dubliniensis [24]): ≤ 0.032 µg/mL
- MIC50 (Candida dubliniensis [25]): ≤ 0.032 µg/mL
- MIC50 (Candida dubliniensis [26]): 0.063 µg/mL (≈ 0.0496 µM)
- MIC50 (Candida albicans [27]): ≤ 0.032 µg/mL
- MIC50 (Candida dubliniensis [28]): ≤ 0.032 µg/mL
- MIC50 (Candida dubliniensis [29]): 0.063 µg/mL (≈ 0.0496 µM)
- MIC50 (Candida parapsilosis [30]): 0.25 µg/mL (≈ 0.197 µM)
- MIC50 (Candida dubliniensis [31]): ≤ 0.032 µg/mL
- MIC50 (Candida albicans [32]): ≤ 0.032 µg/mL
- MIC50 (Candida dubliniensis [33]): 0.063 µg/mL (≈ 0.0496 µM)
- MIC50 (Candida albicans [34]): ≤ 0.032 µg/mL
- MIC50 (Candida dubliniensis [35]): ≤ 0.032 µg/mL
- MIC50 (Candida parapsilosis [36]): 0.5 µg/mL (≈ 0.394 µM)
- MIC50 (Candida albicans [37]): ≤ 0.032 µg/mL
- MIC50 (Candida albicans [38]): 0.5 µg/mL (≈ 0.394 µM)
- MIC50 (Candida dubliniensis [39]): 0.063 µg/mL (≈ 0.0496 µM)
- MIC50 (Candida albicans [40]): ≤ 0.032 µg/mL
- MIC50 (Candida dubliniensis [41]): ≤ 0.032 µg/mL
- MIC50 (Candida albicans [42]): ≤ 0.032 µg/mL
- MIC50 (Candida dubliniensis [43]): 0.063 µg/mL (≈ 0.0496 µM)
- MIC50 (Candida albicans [44]): ≤ 0.032 µg/mL
